pIC50: −log10 of the molar value. ≈ marks a conversion by molar mass, not a printed value.
How the values were obtained:
[1] = Stability in human liver microsomes aunder NADPH generating system at 37 degC for 60 mins by LC-MS/MS method; format: ADME, Microsome; conditions: read-out: Stability
How it was run: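 Test compound incubated with 0.125 mg human liver microsomal protein plus NADPH-generating system, shaken 37°C for 60 min. Remaining parent quantified by LC-MS/MS and expressed as percent; acid metabolites also monitored. Mean of triplicate independent analyses.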

[2] = Solubility in water using 0.1 M pH 7.4 phosphate buffer by LC-MS/MS method; format: physicochemical
How it was run: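 Excess solid suspended in 0.1 M sodium phosphate buffer, pH 7.4; equilibrated by 1 h sonication then 24 h shaking; centrifuged. Supernatant analysed by LC-MS/MS, with amount calculated from a regression curve built for each compound from five standard solutions.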

[3] = target: T1, Bifunctional epoxide hydrolase 2 (Homo sapiens, UniProt P34913); assay: Inhibition of human soluble epoxide hydrolase pre-incubated for 5 mins at 30 degC before CMNPC fluorescent substrate addition by fluorimetric assay
T1 sequence (P34913 whole entry): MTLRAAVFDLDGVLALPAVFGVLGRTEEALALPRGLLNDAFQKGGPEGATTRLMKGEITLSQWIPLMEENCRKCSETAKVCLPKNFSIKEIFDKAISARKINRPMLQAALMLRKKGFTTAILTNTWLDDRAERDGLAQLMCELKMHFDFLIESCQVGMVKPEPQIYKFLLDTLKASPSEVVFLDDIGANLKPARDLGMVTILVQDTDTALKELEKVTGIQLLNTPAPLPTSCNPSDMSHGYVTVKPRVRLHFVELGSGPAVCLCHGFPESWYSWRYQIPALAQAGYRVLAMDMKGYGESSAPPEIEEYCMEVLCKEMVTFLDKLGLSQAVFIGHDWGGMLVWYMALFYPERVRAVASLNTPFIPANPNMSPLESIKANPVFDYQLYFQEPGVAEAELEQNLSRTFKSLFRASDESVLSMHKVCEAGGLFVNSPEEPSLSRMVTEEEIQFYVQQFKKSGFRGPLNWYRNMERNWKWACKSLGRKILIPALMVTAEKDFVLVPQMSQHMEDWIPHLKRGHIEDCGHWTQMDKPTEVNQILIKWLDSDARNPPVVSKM
How it was run: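 Recombinant-free detail not given; human sEH at 0.96 nM preincubated with inhibitor 5 min at 30°C in 25 mM Bis-Tris/HCl, pH 7.0, then fluorescent substrate added at 5 μM. Fluorescence read-out; IC50 reported as mean of three separate measurements, assay standard error stated as 10–20%.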

For `CCOCCOCC(OC(=O)CCCNC(=O)NC12CC3CC(CC(C3)C1)C2)c1ccccc1` (stereo not given), the remaining at 1 h [1] was 14%, the solubility [2] was 89 µg/mL (≈ 188 µM) and the pIC50 [3] was 8.40.

Molecule `CCCCC(C)OC(=O)CCCNC(=O)NC12CC3CC(CC(C3)C1)C2` (stereo not given) has a pIC50 [3] of 8.40.

For `CCCCC(CC)OC(=O)CCCNC(=O)NC12CC3CC(CC(C3)C1)C2` (stereo not given), the remaining at 1 h [1] was 4%, the solubility [2] was 3 µg/mL (≈ 7.92 µM) and the pIC50 [3] was 8.40.

Molecule `CCCCC(C#N)OC(=O)CCCNC(=O)NC12CC3CC(CC(C3)C1)C2` (stereo not given) has a pIC50 [3] of 7.92.

`CCOCCOCCOC(=O)CCCNC(=O)NC12CC3CC(CC(C3)C1)C2` gave a remaining at 1 h [1] of 10%, a solubility [2] of 878 µg/mL (≈ 2210 µM) and a pIC50 [3] of 7.17.

Work on `O=C(NC1CCCC(C(=O)O)C1)NC12CC3CC(CC(C3)C1)C2` (stereo not given) yielded a remaining at 1 h [1] of 95% and a pIC50 [3] of 5.94.

`CCCCCOC(=O)C1CCCC(NC(=O)NC23CC4CC(CC(C4)C2)C3)C1` (stereo not given) gave a pIC50 [3] of 8.70.

Work on `CCCCC(CC)OC(=O)C1CCCC(NC(=O)NC23CC4CC(CC(C4)C2)C3)C1` (stereo not given) yielded a remaining at 1 h [1] of 10%, a solubility [2] of 1 µg/mL (≈ 2.39 µM) and a pIC50 [3] of 8.52.

Work on `CCOCCOCC(OC(=O)C1CCCC(NC(=O)NC23CC4CC(CC(C4)C2)C3)C1)c1ccccc1` (stereo not given) yielded a remaining at 1 h [1] of 32%, a solubility [2] of 41 µg/mL (≈ 80 µM) and a pIC50 [3] of 8.05.

`CCCCCOC(=O)CCCNC(=O)NC12CC3CC(CC(C3)C1)C2` gave a remaining at 1 h [1] of less than 1%, a solubility [2] of 2 µg/mL (≈ 5.71 µM) and a pIC50 [3] of 8.00.

Molecule `O=C(O)CCCNC(=O)NC12CC3CC(CC(C3)C1)C2` has a remaining at 1 h [1] of 97% and a pIC50 [3] of 6.16.
